From ChEMBL document CHEMBL2163259, “ADME-guided design and synthesis of aryloxanyl pyrazolone derivatives to block mutant superoxide dismutase 1 (SOD1) cytotoxicity and protein aggregation: potential application for the treatment of amyotrophic lateral sclerosis” (J Med Chem, 2012)

Tests used:
[1] = Half life in mouse microsomes at 5 uM incubated for 1 hr at 37 degC in presence of NADPH; format: ADME, Microsome; conditions: 1 h, 5 µM
Caco-2 = experiment: Apparent permeability from apical to basolateral side in human Caco2 cells; format: ADME, cell-based
[2] = Plasma concentration in B6SJL mouse at 300 mg/kg after 3 hrs by mass spectrometry; format: ADME, organism-based; design: dose 300 mg/kg
How it was run: (§1)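 B6SJL mice were given a single 300 mg/kg intraperitoneal bolus. Blood and brain were collected at 0, 1, 3, 6, 12 and 24 h, flash-frozen in liquid nitrogen and stored at -80 °C. Samples were analyzed by mass spectrometry with ESI ionization in MRM mode.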

[3] = Plasma concentration in B6SJL mouse at 300 mg/kg after 12 hrs by mass spectrometry; format: ADME, organism-based; design: dose 300 mg/kg; how it was run: as §1
[4] = Cmax in Sprague-Dawley rat at 1 mg/kg, po; format: ADME, organism-based; design: dose 1 mg/kg, route oral; conditions: in vivo
How it was run: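 Sprague-Dawley rats given a single 1 mg/kg bolus, intravenous or oral. Plasma PK parameters (AUC, dose-normalised AUC, half-life, clearance, Vss, Cmax, Tmax, oral bioavailability) derived from plasma levels.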

[5] = Tmax in Sprague-Dawley rat at 1 mg/kg, po; format: ADME, organism-based; design: dose 1 mg/kg, route oral; conditions: in vivo
How it was run: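 Sprague-Dawley rats received a single bolus of 1 mg/kg by i.v. or by oral route. Plasma PK parameters were derived from the plasma concentration profile.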

hERG = hERG (Homo sapiens, UniProt Q12809); experiment: Inhibition of human ERG expressed in human HEK293 cells at 10 uM by patch clamp assay; format: cell-based; conditions: HEK293 cells that express hERG
How it was run: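 Cloned hERG potassium channels expressed in HEK293 cells. FASTPatch patch-clamp screen with test compound at 10 μM, two experiments. E-4031 used as positive control. Solubility at test concentration checked by TurboSol; value given as mean % hERG antagonism.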

Cytochrome P450 2C19 = Cytochrome P450 2C19 (Homo sapiens, UniProt P33261); experiment: Inhibition of CYP2C19; format: ADME
Cytochrome P450 2C19, sequence (P33261 whole entry): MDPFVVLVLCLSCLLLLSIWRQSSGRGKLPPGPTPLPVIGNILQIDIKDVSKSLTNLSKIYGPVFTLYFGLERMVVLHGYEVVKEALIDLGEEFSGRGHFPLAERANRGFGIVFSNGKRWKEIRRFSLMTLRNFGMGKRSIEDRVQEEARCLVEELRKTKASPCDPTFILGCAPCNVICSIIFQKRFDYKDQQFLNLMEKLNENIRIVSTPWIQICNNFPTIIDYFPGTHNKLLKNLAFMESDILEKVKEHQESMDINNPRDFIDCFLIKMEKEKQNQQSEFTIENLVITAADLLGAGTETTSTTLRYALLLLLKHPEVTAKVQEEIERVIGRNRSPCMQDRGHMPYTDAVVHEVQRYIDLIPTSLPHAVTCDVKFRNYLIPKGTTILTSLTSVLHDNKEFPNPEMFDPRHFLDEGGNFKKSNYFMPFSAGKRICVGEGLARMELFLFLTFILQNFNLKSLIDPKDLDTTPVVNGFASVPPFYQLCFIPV
How it was run: (§2)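 Reversible inhibition of CYP isozymes in human liver microsomes, each isozyme with a single probe substrate. CYP3A4 tested with both testosterone and midazolam. IC50 determined.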

Cytochrome P450 2D6 = Cytochrome P450 2D6 (Homo sapiens, UniProt P10635); experiment: Inhibition of CYP2D6; format: ADME; how it was run: as §2
Cytochrome P450 2D6, sequence (P10635 whole entry): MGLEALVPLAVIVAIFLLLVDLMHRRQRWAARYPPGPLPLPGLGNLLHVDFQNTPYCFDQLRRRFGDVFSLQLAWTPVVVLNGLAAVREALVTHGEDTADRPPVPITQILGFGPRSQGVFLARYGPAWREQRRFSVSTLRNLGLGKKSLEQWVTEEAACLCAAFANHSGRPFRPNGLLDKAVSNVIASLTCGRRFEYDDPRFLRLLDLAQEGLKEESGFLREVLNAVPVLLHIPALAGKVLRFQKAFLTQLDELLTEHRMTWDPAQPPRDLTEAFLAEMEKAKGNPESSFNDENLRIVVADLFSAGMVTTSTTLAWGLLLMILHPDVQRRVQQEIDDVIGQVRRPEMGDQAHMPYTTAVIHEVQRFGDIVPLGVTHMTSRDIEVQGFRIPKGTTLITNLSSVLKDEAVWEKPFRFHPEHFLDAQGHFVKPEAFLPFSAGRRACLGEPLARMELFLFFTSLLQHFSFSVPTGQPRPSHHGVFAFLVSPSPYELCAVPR

Cytochrome P450 3A4 = Cytochrome P450 3A4 (Homo sapiens, UniProt P08684); experiment: Inhibition of CYP3A4 using midazolam as substrate; format: ADME; how it was run: as §2
Cytochrome P450 3A4, sequence (P08684 whole entry): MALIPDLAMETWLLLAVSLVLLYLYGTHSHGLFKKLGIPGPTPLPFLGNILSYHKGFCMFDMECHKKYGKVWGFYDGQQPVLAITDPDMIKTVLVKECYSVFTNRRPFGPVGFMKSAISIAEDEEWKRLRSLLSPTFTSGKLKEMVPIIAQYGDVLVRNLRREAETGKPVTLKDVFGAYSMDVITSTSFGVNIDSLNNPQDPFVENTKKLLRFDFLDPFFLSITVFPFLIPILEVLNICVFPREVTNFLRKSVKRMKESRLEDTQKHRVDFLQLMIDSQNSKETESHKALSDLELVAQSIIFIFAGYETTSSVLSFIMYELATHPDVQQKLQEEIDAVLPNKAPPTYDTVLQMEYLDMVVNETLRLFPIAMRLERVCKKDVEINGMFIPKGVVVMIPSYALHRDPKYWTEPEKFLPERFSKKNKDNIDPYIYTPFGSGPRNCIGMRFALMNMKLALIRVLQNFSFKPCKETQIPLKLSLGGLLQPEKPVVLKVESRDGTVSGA

[6] = molecular target: Adenosine receptor A3 (Homo sapiens) (UniProt P0DMS8); experiment: Inhibition of human adenosine A3 receptor at 10 uM by radioligand displacement assay
Adenosine receptor A3 (Homo sapiens), sequence (P0DMS8 whole entry): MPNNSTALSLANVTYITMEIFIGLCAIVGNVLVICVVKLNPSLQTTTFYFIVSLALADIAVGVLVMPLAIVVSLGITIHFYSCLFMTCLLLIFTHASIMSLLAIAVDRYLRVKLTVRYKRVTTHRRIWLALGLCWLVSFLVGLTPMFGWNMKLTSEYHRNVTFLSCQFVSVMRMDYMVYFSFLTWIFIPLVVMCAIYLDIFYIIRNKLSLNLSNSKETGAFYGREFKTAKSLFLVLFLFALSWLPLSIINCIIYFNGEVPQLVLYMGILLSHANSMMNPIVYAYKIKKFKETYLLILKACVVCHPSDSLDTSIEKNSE
How it was run: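 Single concentration of 10 μM, tested in duplicate in a contract panel of 68 in vitro enzyme and receptor binding assays covering common adverse CNS, cardiovascular, pulmonary and genotoxic targets.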

[7] = molecular target: Alpha-1D adrenergic receptor (Homo sapiens) (UniProt P25100); experiment: Inhibition of human adrenergic alpha1D receptor at 10 uM by radioligand displacement assay
How it was run: (§3)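 LeadProfilingScreen panel of 68 in vitro enzyme and receptor assays. Compound tested at 10 μM in duplicate.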

[8] = molecular target: Beta-2 adrenergic receptor (Homo sapiens) (UniProt P07550); experiment: Inhibition of human beta2 adrenergic receptor at 10 uM by radioligand displacement assay; how it was run: as §3
[9] = molecular target: D(3) dopamine receptor (Homo sapiens) (UniProt P35462); experiment: Inhibition of human dopamine D3 receptor at 10 uM by radioligand displacement assay
D(3) dopamine receptor (Homo sapiens), sequence (P35462 whole entry): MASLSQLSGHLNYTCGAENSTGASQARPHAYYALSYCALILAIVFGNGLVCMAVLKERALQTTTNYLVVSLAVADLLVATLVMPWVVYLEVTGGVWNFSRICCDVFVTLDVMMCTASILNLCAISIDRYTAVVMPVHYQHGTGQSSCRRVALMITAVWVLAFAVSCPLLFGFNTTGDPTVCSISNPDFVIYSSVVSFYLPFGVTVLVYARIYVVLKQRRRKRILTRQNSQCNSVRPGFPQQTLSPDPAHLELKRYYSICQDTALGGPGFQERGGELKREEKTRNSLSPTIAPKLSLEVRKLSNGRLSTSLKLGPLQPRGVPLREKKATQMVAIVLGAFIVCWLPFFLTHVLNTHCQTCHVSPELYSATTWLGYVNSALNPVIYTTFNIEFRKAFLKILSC
How it was run: (§4)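 Single concentration of 10 μM, tested in duplicate as part of a contracted panel of 68 in vitro enzyme and receptor assays. The panel covers common adverse CNS, cardiovascular, pulmonary and genotoxic targets.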

Homo sapiens = species on record: Homo sapiens; experiment: Inhibition of human dopamine D4.2 receptor at 10 uM by radioligand displacement assay; how it was run: as §4
[10] = molecular target: Endothelin receptor type B (Homo sapiens) (UniProt P24530); experiment: Inhibition of human endothelin ETB at 10 uM by radioligand displacement assay; how it was run: as §4
Endothelin receptor type B (Homo sapiens), sequence (P24530 whole entry): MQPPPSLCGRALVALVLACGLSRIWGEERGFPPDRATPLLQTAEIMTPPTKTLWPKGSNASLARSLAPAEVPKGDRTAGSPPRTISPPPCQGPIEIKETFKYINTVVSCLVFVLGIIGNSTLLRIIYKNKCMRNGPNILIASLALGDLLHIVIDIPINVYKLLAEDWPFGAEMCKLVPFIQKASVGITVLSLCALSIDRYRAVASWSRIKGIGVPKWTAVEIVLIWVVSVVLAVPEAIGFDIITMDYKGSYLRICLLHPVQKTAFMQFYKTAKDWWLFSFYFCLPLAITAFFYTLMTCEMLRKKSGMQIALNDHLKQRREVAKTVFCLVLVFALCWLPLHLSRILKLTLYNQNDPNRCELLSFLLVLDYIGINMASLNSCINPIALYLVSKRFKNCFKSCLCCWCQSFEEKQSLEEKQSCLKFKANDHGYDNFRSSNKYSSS

[11] = molecular target: Estrogen receptor (Homo sapiens) (UniProt P03372); experiment: Inhibition of human estrogen receptor-alpha at 10 uM by radioligand displacement assay; how it was run: as §4
Estrogen receptor (Homo sapiens), sequence (P03372 whole entry): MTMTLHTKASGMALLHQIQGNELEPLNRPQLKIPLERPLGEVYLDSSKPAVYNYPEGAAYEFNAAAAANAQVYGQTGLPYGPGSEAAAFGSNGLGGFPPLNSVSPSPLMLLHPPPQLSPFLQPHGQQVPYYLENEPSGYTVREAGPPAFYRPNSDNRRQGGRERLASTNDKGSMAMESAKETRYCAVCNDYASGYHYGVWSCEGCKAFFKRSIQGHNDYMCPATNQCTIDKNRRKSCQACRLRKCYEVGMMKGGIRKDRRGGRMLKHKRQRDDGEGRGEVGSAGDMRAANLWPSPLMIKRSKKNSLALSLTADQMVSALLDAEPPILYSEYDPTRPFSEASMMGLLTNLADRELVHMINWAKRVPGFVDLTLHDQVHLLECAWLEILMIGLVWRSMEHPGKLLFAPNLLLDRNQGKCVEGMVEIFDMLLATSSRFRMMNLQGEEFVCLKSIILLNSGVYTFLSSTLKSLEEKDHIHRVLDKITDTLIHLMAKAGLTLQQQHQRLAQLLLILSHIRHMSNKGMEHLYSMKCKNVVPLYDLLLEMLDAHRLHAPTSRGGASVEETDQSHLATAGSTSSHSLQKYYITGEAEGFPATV

[12] = molecular target: Pyroglutamylated RF-amide peptide receptor (Homo sapiens) (UniProt Q96P65); experiment: Inhibition of human GPR103 receptor at 10 uM by radioligand displacement assay; how it was run: as §3
Pyroglutamylated RF-amide peptide receptor (Homo sapiens), sequence (Q96P65 whole entry): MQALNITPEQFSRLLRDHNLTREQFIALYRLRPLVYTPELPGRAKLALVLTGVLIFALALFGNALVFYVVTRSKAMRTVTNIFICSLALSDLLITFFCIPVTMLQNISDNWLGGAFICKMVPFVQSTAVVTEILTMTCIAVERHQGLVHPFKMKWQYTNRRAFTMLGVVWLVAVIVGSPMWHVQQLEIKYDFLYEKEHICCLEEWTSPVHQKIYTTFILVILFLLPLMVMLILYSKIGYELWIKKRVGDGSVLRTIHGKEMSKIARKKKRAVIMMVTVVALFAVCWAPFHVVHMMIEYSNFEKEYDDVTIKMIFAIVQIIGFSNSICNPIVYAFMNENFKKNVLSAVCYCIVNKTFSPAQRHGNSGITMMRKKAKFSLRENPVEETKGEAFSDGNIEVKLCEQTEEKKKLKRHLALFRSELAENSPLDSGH

Rattus norvegicus [13] = species on record: Rattus norvegicus; experiment: Inhibition of rat GABAA receptor flunitrazepam site at 10 uM by radioligand displacement assay; how it was run: as §4
[14] = molecular target: Gamma-aminobutyric acid type B receptor subunit 1 (Homo sapiens) (UniProt Q9UBS5); experiment: Inhibition of human GABAB1A receptor at 10 uM by radioligand displacement assay; how it was run: as §3
[15] = molecular target: Glutamate NMDA receptor (Rattus norvegicus) (UniProt P35439+Q00959+Q00960+Q00961+Q62645+Q8VHN2+Q9R1M7); experiment: Inhibition of rat NMDA receptor glutamate binding site at 10 uM by radioligand displacement assay; format: protein-complex assay; how it was run: as §4
[16] = molecular target: Melatonin receptor type 1A (Homo sapiens) (UniProt P48039); experiment: Inhibition of human MT1 receptor at 10 uM by radioligand displacement assay; how it was run: as §3
[17] = molecular target: Prostaglandin E2 receptor EP4 subtype (Homo sapiens) (UniProt P35408); experiment: Inhibition of human prostanoid receptor EP4 at 10 uM by radioligand displacement assay; how it was run: as §4
Oryctolagus cuniculus = species on record: Oryctolagus cuniculus; experiment: Inhibition of rabbit Purinergic P2X receptor at 10 uM by radioligand displacement assay; format: tissue-based; how it was run: as §4
Rattus norvegicus [18] = species on record: Rattus norvegicus; experiment: Inhibition of rat Rolipram binding site at 10 uM by radioligand displacement assay; how it was run: as §4
[19] = molecular target: Substance-P receptor (Homo sapiens) (UniProt P25103); experiment: Inhibition of human tachykinin NK1 receptor at 10 uM by radioligand displacement assay; how it was run: as §4
[20] = molecular target: Sodium-dependent noradrenaline transporter (Homo sapiens) (UniProt P23975); experiment: Inhibition of human norepinephrine transporter at 10 uM by radioligand displacement assay; how it was run: as §4
Sodium-dependent noradrenaline transporter (Homo sapiens), sequence (P23975 whole entry): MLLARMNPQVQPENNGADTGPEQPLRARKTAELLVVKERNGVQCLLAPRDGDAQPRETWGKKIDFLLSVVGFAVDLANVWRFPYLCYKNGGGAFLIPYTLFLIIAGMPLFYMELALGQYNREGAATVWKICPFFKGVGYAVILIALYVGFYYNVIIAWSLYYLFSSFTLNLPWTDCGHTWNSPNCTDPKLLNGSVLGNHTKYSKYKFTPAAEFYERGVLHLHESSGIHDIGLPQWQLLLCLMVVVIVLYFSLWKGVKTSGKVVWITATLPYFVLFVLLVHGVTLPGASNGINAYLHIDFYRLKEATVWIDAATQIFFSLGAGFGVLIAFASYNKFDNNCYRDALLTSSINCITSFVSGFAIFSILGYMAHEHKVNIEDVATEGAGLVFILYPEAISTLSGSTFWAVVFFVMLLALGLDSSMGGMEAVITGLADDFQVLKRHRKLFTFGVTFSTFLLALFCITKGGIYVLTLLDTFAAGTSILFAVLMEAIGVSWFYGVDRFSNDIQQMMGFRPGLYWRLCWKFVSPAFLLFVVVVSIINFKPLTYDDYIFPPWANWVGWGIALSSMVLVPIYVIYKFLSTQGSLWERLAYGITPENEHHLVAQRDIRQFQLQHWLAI

[21] = molecular target: Sodium-dependent serotonin transporter (Homo sapiens) (UniProt P31645); experiment: Inhibition of human serotonin transporter at 10 uM by radioligand displacement assay; how it was run: as §4
Sodium-dependent serotonin transporter (Homo sapiens), sequence (P31645 whole entry, looked up): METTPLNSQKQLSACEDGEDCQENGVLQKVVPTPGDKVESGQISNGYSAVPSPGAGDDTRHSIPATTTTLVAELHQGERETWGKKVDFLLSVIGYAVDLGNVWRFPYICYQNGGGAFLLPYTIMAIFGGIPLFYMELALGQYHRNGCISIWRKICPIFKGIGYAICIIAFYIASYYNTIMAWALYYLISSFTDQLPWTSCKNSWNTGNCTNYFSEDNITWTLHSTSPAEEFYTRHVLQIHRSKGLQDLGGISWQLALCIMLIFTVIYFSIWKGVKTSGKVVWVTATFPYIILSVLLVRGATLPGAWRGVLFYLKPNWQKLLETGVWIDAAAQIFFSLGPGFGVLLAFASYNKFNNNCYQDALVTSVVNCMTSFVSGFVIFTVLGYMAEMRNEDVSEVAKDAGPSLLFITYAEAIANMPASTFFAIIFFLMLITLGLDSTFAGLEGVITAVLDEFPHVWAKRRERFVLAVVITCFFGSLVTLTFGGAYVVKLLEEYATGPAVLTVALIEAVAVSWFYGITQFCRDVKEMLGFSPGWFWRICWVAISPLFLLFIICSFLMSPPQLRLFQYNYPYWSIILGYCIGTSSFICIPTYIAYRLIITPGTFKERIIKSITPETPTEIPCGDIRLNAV

[22] = Toxicity in ip dosed wild type mouse administered twice daily; format: organism-based; conditions: in vivo
How it was run: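 Tolerability was tested in wild-type mice by i.p. injection twice daily. Each injection increased the dose one-fold, up to 75 mg/kg.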

Mus musculus = experiment: Neuroprotective activity in SOD1 G93A mutant B6SJL mouse ALS model assessed as life extension at 1 mg/kg administered qd for 1 week (reference value: 125.7 +/- 4.9 days); format: functional
[23] = Drug uptake in B6SJL mouse brain at 300 mg/kg after 4 hrs; format: ADME, organism-based; design: dose 300 mg/kg; conditions: read-out: Drug uptake
How it was run: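 B6SJL mice given a 300 mg/kg intraperitoneal bolus. Blood and brain collected over 0–24 h, flash frozen in liquid nitrogen, stored at −80 °C. Analysed by mass spectrometry (ESI, MRM mode).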

Plasma = experiment: Plasma protein binding in rat; format: ADME, cell-free

SMILES: O=c1cc(COc2cc(Cl)cc(Cl)c2)[nH][nH]1
- t1/2 [1]: 36 min
- Papp (Caco-2): 36.7 ×10⁻⁶ cm/s
- concentration at 3 h [2]: 342 µM
- concentration at 12 h [3]: 248 µM
- Cmax [4]: 39 ng/mL
- Tmax [5]: 15 min
- inhibition at 10 µM (hERG): 0.6%
- IC50 (Cytochrome P450 2C19): 20 µM
- IC50 (Cytochrome P450 2D6): > 50 µM
- IC50 (Cytochrome P450 3A4): > 50 µM
- inhibition [6]: 6%
- inhibition [7]: 3%
- inhibition [8]: -2%
- inhibition [9]: -4%
- inhibition (Homo sapiens): -3%
- inhibition [10]: 0%
- inhibition [11]: 10%
- inhibition [12]: 3%
- inhibition (Rattus norvegicus [13]): 12%
- inhibition [14]: -7%
- inhibition [15]: -3%
- inhibition [16]: 3%
- inhibition [17]: -8%
- inhibition (Oryctolagus cuniculus): 1%
- inhibition (Rattus norvegicus [18]): -2%
- inhibition [19]: 3%
- inhibition [20]: -10%
- inhibition [21]: -6%
- MTD [22]: 75 mg/kg
- Survival (Mus musculus): 129.2 days
- concentration at 4 h [23]: 194 µM
- PPB (Plasma): 98%
